Compound activity as filed in PubChem.
Only some compounds are listed: those with a hit (about 5.4% of all), similar ones and a draw of the others.
hDAT+cocaine = modulates human dopamine transporter uptake under cocaine. 110,000 compounds, 1.3% hits. B-score at 10 µM. AID 449768. LLC-PK1 hDAT cells, [14C]-dopamine uptake with cocaine IC80; actives deviate in either direction;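 active = Z score or B-score, a plate-position-corrected score, falls beyond the plate's 99.7% confidence bounds, in either direction; inactive = both scores lie inside the 99.7% bounds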;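 also: scored against the spread of the other compound wells on the same plate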
Rev-RRE block = inhibitors of HIV-1 Rev-RRE RNA interaction. Rev peptide-RRE RNA binding, FRET. inhibition, % at 8 µM. 97,000 compounds, 0.79% hits. AID 704;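 active = inhibition above the screen-wide mean plus 3 SD, cut at about 35% in these data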;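 also: 0% = median DMSO wells and 100% = median Neomycin B control wells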
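Assay system: Rev peptide and RRE RNA, both fluorescently labelled; times: 5 min preincubation and 15 min binding, 25 °C; detection: FRET, ex 480 nm, em 540 and 671 nm; read-out basis: % inhibition from 671/540 nm acceptor-to-donor ratio, scaled between controls; benchmarks: DMSO low control, neomycin B high control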
Cav3 T inh = inhibitors of human Cav3.2 T-type calcium channel | O95180 | Cav3.2-expressing cells, Fluo-4 calcium fluorescence FDSS; hits give low values | B-score at 10 µM | 100,000 compounds, 4% hits | AID 449739;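 active = single-dose well whose peak fluorescence ratio is a statistical outlier from its plate by either plate-standardised score or position-corrected B-score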
Target sequence (O95180 whole entry, looked up): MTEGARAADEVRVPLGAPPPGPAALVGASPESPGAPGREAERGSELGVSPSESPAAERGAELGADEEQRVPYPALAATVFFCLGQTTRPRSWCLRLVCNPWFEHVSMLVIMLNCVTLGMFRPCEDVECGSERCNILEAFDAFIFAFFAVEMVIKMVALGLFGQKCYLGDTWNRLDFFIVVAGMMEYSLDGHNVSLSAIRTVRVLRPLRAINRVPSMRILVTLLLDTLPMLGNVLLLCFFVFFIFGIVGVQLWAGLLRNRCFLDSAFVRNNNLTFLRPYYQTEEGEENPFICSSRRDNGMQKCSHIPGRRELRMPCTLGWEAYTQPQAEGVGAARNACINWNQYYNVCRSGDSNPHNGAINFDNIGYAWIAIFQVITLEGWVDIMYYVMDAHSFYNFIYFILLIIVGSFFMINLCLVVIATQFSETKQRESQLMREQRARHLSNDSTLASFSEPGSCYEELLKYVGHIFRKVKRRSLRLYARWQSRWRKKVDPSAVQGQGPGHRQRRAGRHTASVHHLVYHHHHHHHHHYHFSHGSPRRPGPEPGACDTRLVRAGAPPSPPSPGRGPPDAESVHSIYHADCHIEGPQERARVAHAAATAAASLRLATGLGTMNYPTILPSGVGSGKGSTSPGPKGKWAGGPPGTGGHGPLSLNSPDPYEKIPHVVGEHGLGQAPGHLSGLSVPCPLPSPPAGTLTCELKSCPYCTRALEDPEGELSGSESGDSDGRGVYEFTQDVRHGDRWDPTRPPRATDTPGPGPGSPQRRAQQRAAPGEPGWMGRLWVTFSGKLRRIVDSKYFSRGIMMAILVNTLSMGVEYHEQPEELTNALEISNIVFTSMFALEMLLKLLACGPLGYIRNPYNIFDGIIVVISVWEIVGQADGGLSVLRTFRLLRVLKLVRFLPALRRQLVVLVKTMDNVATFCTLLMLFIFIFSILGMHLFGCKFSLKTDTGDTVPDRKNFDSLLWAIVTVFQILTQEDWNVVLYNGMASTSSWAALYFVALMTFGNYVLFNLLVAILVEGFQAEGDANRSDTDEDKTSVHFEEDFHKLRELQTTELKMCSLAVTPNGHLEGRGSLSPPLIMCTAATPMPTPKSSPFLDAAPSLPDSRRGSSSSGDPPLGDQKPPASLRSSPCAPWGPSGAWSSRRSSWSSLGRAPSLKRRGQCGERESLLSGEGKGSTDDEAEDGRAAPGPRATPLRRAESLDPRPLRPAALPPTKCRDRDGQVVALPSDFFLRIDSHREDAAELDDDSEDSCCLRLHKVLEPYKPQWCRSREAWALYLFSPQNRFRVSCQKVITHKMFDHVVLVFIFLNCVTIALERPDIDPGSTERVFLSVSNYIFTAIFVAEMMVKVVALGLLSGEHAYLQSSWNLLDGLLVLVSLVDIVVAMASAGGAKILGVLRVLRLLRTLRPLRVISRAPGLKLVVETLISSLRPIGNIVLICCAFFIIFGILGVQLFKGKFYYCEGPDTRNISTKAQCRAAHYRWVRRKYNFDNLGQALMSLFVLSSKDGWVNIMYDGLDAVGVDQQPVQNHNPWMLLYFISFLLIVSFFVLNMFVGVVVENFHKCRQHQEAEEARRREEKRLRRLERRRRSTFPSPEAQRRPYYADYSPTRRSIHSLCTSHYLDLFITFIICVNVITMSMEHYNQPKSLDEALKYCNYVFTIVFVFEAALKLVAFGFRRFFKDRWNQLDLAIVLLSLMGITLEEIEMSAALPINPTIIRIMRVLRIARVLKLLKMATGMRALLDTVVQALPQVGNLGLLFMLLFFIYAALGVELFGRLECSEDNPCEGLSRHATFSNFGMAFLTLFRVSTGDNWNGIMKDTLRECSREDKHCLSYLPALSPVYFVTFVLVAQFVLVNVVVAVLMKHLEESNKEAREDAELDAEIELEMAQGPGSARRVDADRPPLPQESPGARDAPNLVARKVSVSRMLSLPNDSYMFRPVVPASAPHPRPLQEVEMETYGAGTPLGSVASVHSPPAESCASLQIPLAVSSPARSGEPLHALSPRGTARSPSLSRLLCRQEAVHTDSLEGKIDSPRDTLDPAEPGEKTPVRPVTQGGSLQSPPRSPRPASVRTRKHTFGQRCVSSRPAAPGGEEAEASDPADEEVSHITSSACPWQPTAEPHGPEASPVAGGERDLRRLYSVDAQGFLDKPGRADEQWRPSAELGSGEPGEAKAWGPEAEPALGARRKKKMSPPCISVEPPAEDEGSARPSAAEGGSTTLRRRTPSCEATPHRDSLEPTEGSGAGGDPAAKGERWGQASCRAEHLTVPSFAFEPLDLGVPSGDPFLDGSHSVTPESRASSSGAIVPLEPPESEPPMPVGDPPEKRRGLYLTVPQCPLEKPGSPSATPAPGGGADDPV
EphB4 ephrin blk = EphB4-ephrin-B2 interaction antagonism | P54760 | EphB4 LBD / TNYL-RAW-Alexa532 peptide, fluorescence polarization | inhibition, % at 7 µM | 97,000 compounds, 0.15% hits | AID 720;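 active = inhibition above the screen-wide mean inhibition plus 3 SD, cut at about 15% in these data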;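 also: 0% = DMSO wells and 100% = excess unlabeled TNYL-RAW peptide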
Starred values were filed as active, the others as inactive; . = no result shown; [ ] = another dose, or the depositor's remark.

SMILES	hDAT+cocaine	Rev-RRE block	Cav3 T inh	EphB4 ephrin blk
CC1CC(C)CN(CC(C)(C)NS(=O)(=O)c2ccc(Cl)cc2)C1 (stereo unspecified)	-0.16	-1	-0.017	-3
CCOC(=O)Cn1c(=O)n(Cc2ccco2)c(=O)c2ccc(C(=O)NCCc3ccccc3)cc21	1.2	-1	-4.6*	-2
CNC(=O)c1sc(N2N=C3/C(=C/c4ccccc4)CCCC3C2c2ccccc2)nc1C (stereo unspecified)	-0.023	12	-4.4*	-4
O=c1c2ccccc2nc(N2CCN(c3ccccc3)CC2)n1Cc1ccccc1	0.1	7	-5.4*	-10
Cc1ccc2cc(CN(Cc3ccco3)C(=O)C3CCCCC3)c(=O)[nH]c2c1C	0.74	7	-1.5	-6
Cc1ccc(S(=O)(=O)N/N=C\c2cn(-c3ccccc3)nc2-c2ccccc2)cc1	1.3	7	-2.1	4
c1ccc2c(c1)CCCN2Cc1nnnn1CC1CCCO1 (stereo unspecified)	-0.081	55*	0.56	-2
Cc1ccc(S(=O)(=O)NCCC2(C(C)C)CCOC(C)(C)C2)cc1 (stereo unspecified)	-0.2	-2	-0.71	-2
CCc1c(C)nc2cc(-c3cc(OC)cc(OC)c3)nn2c1N1CCN(CCN2CCOCC2)CC1	1.8	0	0.67	-3
Cc1cc(Cl)ccc1NC(=O)CSc1nnc(Cc2cccs2)n1Cc1ccco1	0.5	10	-7.6*	-4
CCOc1ccc(C(CCc2ccccc2)NC(=O)c2ccccc2)cc1OCC (stereo unspecified)	0.35	-1	-5.1*	6
CN(C)c1ccc(/C=C2\SC(=S)N(Nc3ncc(C(F)(F)F)cc3Cl)C2=O)cc1	0.16	138*[fluorescence artefact?]	-5.1*	-4
Cc1ccc(N2C(=O)C(O)(C(F)(F)F)C3=C2CC(C)(C)CC3=O)cc1C (stereo unspecified)	-0.35	-4	0.22	16*
C=C(C)Cn1c(SCC(=O)O)nnc1-c1ccccc1	0.31	11	0.54	4
CCC1(C)CC(CCNS(=O)(=O)c2ccc(C)cc2)(c2ccc(C)cc2)CCO1 (stereo unspecified)	2.5	-1	-5.3*	-8
COc1ccc(OCc2nc3ccccc3[nH]2)cc1	0.13	0	1.2	6
COc1ccc(S(=O)(=O)Nc2cc(C)ccc2OC)cc1C	0.57	13	-7.7*	-2
O=C(NCCCn1ccnc1)c1cc(S(=O)(=O)N2CCOCC2)c(Cl)cc1Cl	0.34	.	0.63	.
CN(C)CCOc1ncnc2c1oc1ccccc12	-0.74	-3	0.066	1
COc1cccc(C(=O)N/N=C/c2cn[nH]c2-c2ccc(OC)cc2OC)c1	1.5	-2	0.0075	9
O=C(O)Cc1ccc(C(=O)c2ccccc2F)s1	0.34	11	-0.66	10
COc1cc2c(cc1NC(=O)CCCCCN1C(=O)CCC1=O)oc1ccccc12	1.6	6	-0.29	7
COc1cc(S(=O)(=O)n2nc(C)cc2C)c(OC)cc1Cl	-0.72	7	-0.98	8
COc1cc(/C=C/C(=O)NNc2c(F)c(F)cc(F)c2F)ccc1OC(F)F	0.14	19	-4.3*	2
O=S(=O)(Nc1ncnc2sc3c(c12)CCC3)c1ccc(Cl)s1	-2.4*	10	-2.9	2
SMILES	hDAT+cocaine	Rev-RRE block	Cav3 T inh	EphB4 ephrin blk
COc1ccc(NC(=O)CSc2nc3ccccc3cc2Cc2ccccc2)cc1	0.8	4	-4.2*	-5
CC12COC3(C(=O)Nc4cccnc4)CC1CCC32C (stereo unspecified)	-0.48	44*	0.3	2
Cc1cccc(C)c1OC1(c2ccccc2)OC(=O)c2ccccc21 (stereo unspecified)	0.23	23	-6.6*	5
COc1cccc(-c2nnc3sc(-c4ccccc4)nn23)c1	0.47	.	-0.00093	.
COc1ccccc1CNC(=O)c1nn(-c2ccc(C)cc2)c(=O)c2c1c1ccccc1n2C	-0.42	1	-1.2	5
COc1ccc(C2C(C(=O)OCC3CCCO3)=C(C)NC3=C2C(=O)CC(c2ccco2)C3)cc1O (stereo unspecified)	0.24	5	0.027	1
Cc1noc(C)c1C(=O)NCCc1ccccc1	0.61	3	1.5	2
O=C(O)C1=C[C@H](c2ccc3c(c2)OCO3)C[C@H](OCCCCO)O1	-0.86	.	1.9	.
Cc1cc(C)n(C(=O)CCCCCCCCC(=O)n2nc(C)cc2C)n1	-0.93	8	-0.66	-5
COc1ccc(C[C@H]2CN3C(=NC[C@@H]3C(C)C)N2CCNC(=O)c2ccc(C)c(Br)c2)cc1	-3.2*	.	-0.78	.
Oc1c(Br)cc(C2N=C(c3ccccc3Cl)NO2)cc1Br (stereo unspecified)	-1.5	3	0.12	-2
N=c1n(CCN2CCOCC2)c2ccccc2n1CC(=O)c1ccc(Cl)c(Cl)c1	1.4	-5	-4.7*	-1
CCOC(=O)Cc1c(C)c2ccc(N(CC)CC)cc2oc1=O	.	10	.	1
